The source of these data is ChEMBL document CHEMBL4118144, “Design, Synthesis, and Testing of Potent, Selective Hepsin Inhibitors via Application of an Automated Closed-Loop Optimization Platform” (J Med Chem, 2018).

A value given as a limit tells only on which side of the number the result lay.

One assay concerns HepG2. The assay can be described thus: Cytotoxicity against human HepG2 cells assessed as reduction in cell viability after 48 hrs by CellTiter-Blue/CytoTox-ONE-based assay. The settings on record: HepG2, 48 h. The procedure, abridged:
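Human Hep-G2 cells were exposed to compound at concentrations up to 10 µM. The value is reported as viable-50 (µM), the concentration at which 50% of cells remain viable.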

Assay [1] concerns the target Prothrombin (Homo sapiens) (UniProt P00734). The assay can be described thus: Inhibition of human thrombin using Z-Gly-Pro-Arg-AMC as substrate at 1 uM after 60 mins by fluorescence spectrophotometric method relative to control. The procedure, abridged:
(§1)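 Panel of ten serine proteases; percent inhibition read at compound concentrations of 1 µM and 10 µM, each value the mean of 2 experiments.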

In assay [2] the target is T1, Cathepsin G (Homo sapiens) (UniProt P08311).
T1 sequence (whole entry): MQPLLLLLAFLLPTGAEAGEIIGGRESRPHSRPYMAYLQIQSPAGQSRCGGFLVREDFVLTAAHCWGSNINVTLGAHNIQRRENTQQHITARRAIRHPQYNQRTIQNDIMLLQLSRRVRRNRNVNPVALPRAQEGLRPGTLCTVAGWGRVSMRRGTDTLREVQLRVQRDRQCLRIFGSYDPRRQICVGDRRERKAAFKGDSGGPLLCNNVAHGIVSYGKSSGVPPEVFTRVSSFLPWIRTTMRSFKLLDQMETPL
The assay can be described thus: Inhibition of human cathepsin G using Suc-Ala-Ala-Pro-Phe-AMC as substrate at 1 uM after 30 mins by fluorescence spectrophotometric method relative to control. The procedure, abridged:
as §1

The target in assay [3] is T2, Tryptase (Homo sapiens) (UniProt Q9BZJ3+Q15661+Q9NRR2). The assay can be described thus: Inhibition of recombinant full length human tryptase usingZ-Gly-Pro-Arg-AMC as substrate at 1 uM after 60 mins by fluorescence spectrophotometric method relative to control. The format is protein assay. The procedure, abridged:
as §1

Assay [4] addresses T2, Tryptase (Homo sapiens). The assay can be described thus: Inhibition of recombinant full length human tryptase usingZ-Gly-Pro-Arg-AMC as substrate at 10 uM after 60 mins by fluorescence spectrophotometric method relative to control. The format is protein assay. The procedure, abridged:
as §1

The next assay concerns the target Trypsin (Homo sapiens) (UniProt P07477+P07478+P35030). The assay can be described thus: Inhibition of human trypsin using Z-Gly-Pro-Arg-AMC as substrate at 1 uM after 60 mins by fluorescence spectrophotometric method relative to control. In kind it is protein assay. The procedure, abridged:
as §1

The target of assay [5] is Plasma kallikrein (Homo sapiens) (UniProt P03952). The assay can be described thus: Inhibition of human plasma kallikrein using H-D-Pro-Phe-Arg-pNA as substrate at 10 uM after 30 mins by spectrophotometric method relative to control. The procedure, abridged:
as §1

In assay [6] the target is T3, Neutrophil elastase (Homo sapiens) (UniProt P08246).
T3 sequence (whole entry): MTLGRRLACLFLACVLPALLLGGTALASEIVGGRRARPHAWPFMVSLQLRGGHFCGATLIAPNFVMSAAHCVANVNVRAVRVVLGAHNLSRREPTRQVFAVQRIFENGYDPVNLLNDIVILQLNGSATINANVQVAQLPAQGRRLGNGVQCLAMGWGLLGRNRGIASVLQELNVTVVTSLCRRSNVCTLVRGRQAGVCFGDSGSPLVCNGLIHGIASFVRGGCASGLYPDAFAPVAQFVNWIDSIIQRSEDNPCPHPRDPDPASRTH
The assay can be described thus: Inhibition of human ELA2 using N-MeOSuc-Ala-Ala-Pro-Val-pNA as substrate at 10 uM after 60 mins by spectrophotometric method relative to control. The procedure, abridged: as §1

Assay [7] concerns the target T4, Suppressor of tumorigenicity 14 protein (Homo sapiens) (UniProt Q9Y5Y6).
T4 sequence (whole entry): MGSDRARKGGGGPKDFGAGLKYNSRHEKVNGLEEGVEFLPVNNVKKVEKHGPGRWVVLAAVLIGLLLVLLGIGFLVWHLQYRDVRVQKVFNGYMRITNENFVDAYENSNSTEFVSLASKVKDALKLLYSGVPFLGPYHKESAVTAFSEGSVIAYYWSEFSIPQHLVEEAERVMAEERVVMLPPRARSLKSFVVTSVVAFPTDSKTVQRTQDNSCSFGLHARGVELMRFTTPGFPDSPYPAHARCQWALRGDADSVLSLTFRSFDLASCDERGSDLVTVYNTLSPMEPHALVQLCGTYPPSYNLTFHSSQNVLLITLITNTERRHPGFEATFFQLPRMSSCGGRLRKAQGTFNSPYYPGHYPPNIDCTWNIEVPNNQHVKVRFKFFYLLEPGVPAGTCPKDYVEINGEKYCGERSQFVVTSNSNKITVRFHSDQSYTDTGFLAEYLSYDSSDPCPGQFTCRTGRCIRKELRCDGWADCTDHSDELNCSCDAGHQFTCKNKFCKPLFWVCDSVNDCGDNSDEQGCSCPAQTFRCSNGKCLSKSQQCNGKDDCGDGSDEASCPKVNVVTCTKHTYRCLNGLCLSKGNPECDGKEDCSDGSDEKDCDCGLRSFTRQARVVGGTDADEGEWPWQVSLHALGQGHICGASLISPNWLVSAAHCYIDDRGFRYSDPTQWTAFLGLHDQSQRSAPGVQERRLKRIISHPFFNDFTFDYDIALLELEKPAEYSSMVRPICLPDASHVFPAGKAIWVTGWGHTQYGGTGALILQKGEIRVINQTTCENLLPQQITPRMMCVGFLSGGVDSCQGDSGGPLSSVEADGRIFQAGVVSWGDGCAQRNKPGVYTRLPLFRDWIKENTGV
The assay can be described thus: Inhibition of matriptase (unknown origin) using BOC-QAR-AMC as substrate at 1 uM after 15 mins by fluorescence assay relative to control. The procedure, abridged:
as §1

Assay [8] deals with T5, Hepatocyte growth factor activator serine protease (Homo sapiens) (UniProt Q04756).
T5 sequence (whole entry): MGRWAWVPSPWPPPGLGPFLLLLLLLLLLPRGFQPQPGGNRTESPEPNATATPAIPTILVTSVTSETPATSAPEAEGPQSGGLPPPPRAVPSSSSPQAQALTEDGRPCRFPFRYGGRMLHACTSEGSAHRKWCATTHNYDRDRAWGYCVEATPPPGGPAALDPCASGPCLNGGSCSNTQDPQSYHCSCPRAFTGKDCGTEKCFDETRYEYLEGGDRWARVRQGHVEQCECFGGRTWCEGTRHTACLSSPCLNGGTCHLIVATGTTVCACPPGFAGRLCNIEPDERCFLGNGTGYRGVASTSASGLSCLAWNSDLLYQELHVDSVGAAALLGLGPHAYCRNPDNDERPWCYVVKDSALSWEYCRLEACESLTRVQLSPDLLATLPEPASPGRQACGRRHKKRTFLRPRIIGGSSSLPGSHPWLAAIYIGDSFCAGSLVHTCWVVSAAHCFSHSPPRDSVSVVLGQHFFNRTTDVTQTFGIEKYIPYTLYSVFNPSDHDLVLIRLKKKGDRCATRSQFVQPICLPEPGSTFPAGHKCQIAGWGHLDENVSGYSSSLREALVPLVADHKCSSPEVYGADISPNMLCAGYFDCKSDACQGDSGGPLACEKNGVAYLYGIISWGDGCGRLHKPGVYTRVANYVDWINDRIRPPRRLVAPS
The assay can be described thus: Inhibition of C-terminal 10-His tagged recombinant human HGFA (Gln36 to Ser655 residues) expressed in mouse […] cells 10 uM after 15 mins by fluorescence assay relative to control. The format is cell-based.

Sequence of Plasma kallikrein (Homo sapiens) (P03952 20-390 limits assumed): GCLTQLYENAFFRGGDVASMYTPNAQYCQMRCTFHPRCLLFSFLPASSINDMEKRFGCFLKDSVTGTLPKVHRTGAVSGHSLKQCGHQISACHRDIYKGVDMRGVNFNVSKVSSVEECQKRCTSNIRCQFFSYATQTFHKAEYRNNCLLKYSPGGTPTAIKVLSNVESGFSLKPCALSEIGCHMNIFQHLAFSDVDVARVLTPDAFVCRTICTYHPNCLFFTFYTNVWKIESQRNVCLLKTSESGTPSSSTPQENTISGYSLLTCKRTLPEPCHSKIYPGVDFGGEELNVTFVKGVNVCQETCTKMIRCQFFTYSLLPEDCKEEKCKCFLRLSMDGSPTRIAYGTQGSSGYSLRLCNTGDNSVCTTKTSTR
Sequence of Plasma kallikrein (Homo sapiens) (P03952 391-638 limits assumed): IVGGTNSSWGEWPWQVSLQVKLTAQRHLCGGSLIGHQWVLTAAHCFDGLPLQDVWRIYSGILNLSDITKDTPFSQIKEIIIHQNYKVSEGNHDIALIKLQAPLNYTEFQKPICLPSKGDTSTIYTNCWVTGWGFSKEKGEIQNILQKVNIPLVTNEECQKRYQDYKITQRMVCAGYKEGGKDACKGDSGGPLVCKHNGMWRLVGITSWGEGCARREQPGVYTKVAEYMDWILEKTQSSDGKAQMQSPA

By IC50 is commonly meant the concentration that inhibits the measured activity by half. Broadly, the inhibition is the share of the control response that was lost under treatment. Turning to `N=C(N)c1ccc(NC(=O)[C@H](NS(=O)(=O)c2ccc(F)cc2)C2CCCCC2)cc1`, in the assay with HepG2, the IC50 is above 10 µM. For the same compound, the inhibition in assay [1] was below 10%; in assay [2], below 10%; at Tryptase (Homo sapiens) [3], 40%; at Tryptase (Homo sapiens) [4], 91%; against Trypsin (Homo sapiens), 77%; in assay [5] it was 34%. In addition, the inhibition in assay [6] was below 10%; in assay [7], below 10%; in assay [8], 24%.

Take `Cc1ccc(S(=O)(=O)N[C@@H](C(=O)Nc2ccc(C(=N)N)cc2)C2CCCCC2)cc1`: the half-maximal inhibitory concentration (IC50) in the assay with HepG2 is above 10 µM. Also, the inhibition was 11% in assay [1]; below 10% in assay [2]; 52% on Tryptase (Homo sapiens) [3]; 98% on Tryptase (Homo sapiens) [4]; 83% at Trypsin (Homo sapiens); 29% in assay [5]. In addition, the inhibition was below 10% in assay [6], below 10% in assay [7] and 22% in assay [8].

For the compound `Cc1ccc(S(=O)(=O)N[C@@H](C(=O)Nc2ccc(C(=N)N)cc2)c2ccccc2)cc1`, the concentration for half-maximal inhibition (IC50) in the assay on HepG2 was above 10 µM. For the same compound, the inhibition is below 10% in assay [1]; below 10% in [2]; 27% at Tryptase (Homo sapiens) [3]; 80% at Tryptase (Homo sapiens) [4]; 54% at Trypsin (Homo sapiens); 85% in [5]. For the same compound, the values for the inhibition in [6], in [7] and in assay [8] were below 10%, below 10% and 24%, respectively.
